ChEMBL document CHEMBL1122570, “Studies on 1,2,3-triazoles. 10. Synthesis and antiallergic properties of 9-oxo-1H,9H-benzothiopyrano[2,3-d]-1,2,3-triazoles and their S-oxides” (1984)

System: Rattus norvegicus
Assay: Compound was evaluated for its antiallergic activity in rat passive cutaneous anaphylaxis (PCA) test by the intravenous administration.
Type: functional
How it was run: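 Male Sprague–Dawley rats (250–300 g) sensitized intradermally on shaved backs with six twofold dilutions (typically 1:4–1:128) of rat anti-ovalbumin serum in 0.9% saline. After 72 h, compound given iv to groups of six just before iv challenge with 1% ovalbumin plus pontamine sky-blue. Killed at 20 min and wheal diameters measured. Inhibition computed against vehicle controls; ED50 from log-dose regression with 95% confidence limits.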

For O=C1c2ccccc2S(=O)(=O)c2[nH]nnc21, the ED50 was 6.14 mg/kg.

For O=c1c2ccccc2[s+]([O-])c2[nH]nnc12 (stereo not given), the ED50 was 1.23 mg/kg.

Compound Cc1cc2sc3nnnc-3c(O)c2cc1C has an ED50 of 0.43 mg/kg.

Cc1ccc2c(c1)C(=O)c1[nH]nnc1S2(=O)=O was tested, and the ED50 was 5.88 mg/kg.

Compound Cc1cc2c(cc1C)S(=O)(=O)c1nn[nH]c1C2=O has an ED50 of 0.6 mg/kg.

For Cc1ccc2sc3nnnc-3c(O)c2c1C, the ED50 was 3.18 mg/kg.

Oc1c2nnnc-2sc2ccccc12 was tested, and the ED50 was 1.43 mg/kg.

COc1ccc2sc3nnnc-3c(O)c2c1 showed an ED50 of 1.59 mg/kg.

Cc1ccc2c(c1C)C(=O)c1[nH]nnc1S2(=O)=O gave an ED50 of over 1 mg/kg.

For Cc1ccc2sc3nnnc-3c(O)c2c1, the ED50 was 11.4 mg/kg.
